The text below walks through data of PMC5701743 (Nature, 2017).

Where a chain is given by its changes, count along the chain named.

The first test addresses T1, Vrg4 (Saccharomyces cerevisiae, UniProt P40107).
T1 sequence (P40107 1-337): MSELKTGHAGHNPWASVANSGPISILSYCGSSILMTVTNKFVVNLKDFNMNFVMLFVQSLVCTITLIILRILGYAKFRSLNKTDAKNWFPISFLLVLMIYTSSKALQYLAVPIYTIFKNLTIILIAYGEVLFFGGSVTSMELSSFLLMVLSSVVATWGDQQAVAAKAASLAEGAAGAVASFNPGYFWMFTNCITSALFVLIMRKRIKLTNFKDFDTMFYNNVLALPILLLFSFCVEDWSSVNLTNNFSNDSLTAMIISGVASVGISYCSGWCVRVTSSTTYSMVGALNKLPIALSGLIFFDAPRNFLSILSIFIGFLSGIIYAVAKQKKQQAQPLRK
Assay: not given
Type of test: biochemical. As to conditions: internal substrate; 0.5 μM 3H-GMP outside. The gist of the method: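 Yeast Vrg4-GFP-His was galactose-induced, IMAC-purified in DDM, and then in DM reconstituted by dilution into yeast polar lipid vesicles at 80:1 lipid:protein and dialysed. Internal substrate was loaded by six freeze-thaw cycles and 0.4 μm extrusion. 4 μg protein was added to 50 μl of 20 mM Hepes pH 7.5, 50 mM KCl, 2 mM MgSO4 with 0.5 μM 3H-GMP. Samples were filtered, washed with cold water and scintillation-counted. ≥4 repeats, mean ± S.D.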
Regarding `Nc1ncnc2c1ncn2[C@@H]1O[C@H](COP(=O)(O)O)[C@@H](O)[C@H]1O` [AMP, adenine monophosphate], the “Transport driven by substance inside the liposome” value (“Transport driven” below) was “poor transport”.

`Nc1ccn([C@@H]2O[C@H](COP(=O)(O)O)[C@@H](O)[C@H]2O)c(=O)n1` [CMP, cytosine monophosphate]: the “Transport driven” value is reported as “no significant transport”.

For the compound `Nc1nc2c(ncn2[C@@H]2O[C@H](COP(=O)(O)OP(=O)(O)OP(=O)(O)O)[C@@H](O)[C@H]2O)c(=O)[nH]1` [GTP], the “Transport driven” value is listed as “cannot be driven”.

In another test the target is T2, Vrg4 Tyr114Phe (Y114F) (Saccharomyces cerevisiae, UniProt P40107, Y114F).
T2 sequence (P40107 1-337 Y114F): T1 sequence (P40107 1-337) with Y114F
The test is described as follows: IC50 curves, Vrg4 Tyr114Phe variant proteoliposomes. Conditions: Tyr114Phe versus wild type. Type of test: biochemical. An outline of the steps:
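Wild-type or mutant Vrg4 was purified in DM and reconstituted at 80:1 lipid:protein into yeast polar lipid proteoliposomes. Reconstituted protein was matched by SDS-PAGE densitometry. Liposomes were substrate-loaded by freeze-thaw and extrusion. Uptake was started by adding 4 μg protein equivalent to 50 μl buffer (20 mM Hepes pH 7.5, 50 mM KCl, 2 mM MgSO4) with 0.5 μM 3H-GMP, then filtered and counted. IC50 from curves, mean of three independent experiments, s.d.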
Turning to `Nc1nc2c(ncn2[C@@H]2O[C@H](COP(=O)(O)OP(=O)(O)O[C@H]3O[C@H](CO)[C@@H](O)[C@H](O)[C@@H]3O)[C@@H](O)[C@H]2O)c(=O)[nH]1` [GDP-M, GDP-mannose], the “Affinity relative to wild type” value is recorded as “reduced the affinity”.

For the compound `Nc1nc2c(ncn2[C@@H]2O[C@H](COP(=O)(O)O)[C@@H](O)[C@H]2O)c(=O)[nH]1` [GMP, guanine monophosphate], the “Affinity relative to wild type” value is listed as “reduced the affinity”.

In another test the target is T3, wild type Vrg4 (Saccharomyces cerevisiae, UniProt P40107).
T3 sequence (P40107 1-337): T1 sequence (P40107 1-337)
The test is described as follows: Competition / IC50 of 3H-GMP uptake into wild type Vrg4 proteoliposomes. Type of test: biochemical. As to conditions: competition assay, n=4.
`C[C@@H]1O[C@H](OP(=O)(O)OP(=O)(O)OC[C@H]2O[C@@H](n3cnc4c(=O)[nH]c(N)nc43)[C@H](O)[C@@H]2O)[C@@H](O)[C@H](O)[C@@H]1O` [GDP-F, GDP-fucose]: the “Competition of transport (recognition by the binding site)” value (from here on “Competition of transport”) is “can also compete”.

`Nc1nc2c(ncn2[C@@H]2O[C@H](COP(=O)(O)OP(=O)(O)O[C@H]3O[C@H](CO)[C@@H](O)[C@H](O)[C@@H]3O)[C@@H](O)[C@H]2O)c(=O)[nH]1` [GDP-M, GDP-mannose]: the “Competition of transport” value is “most effective competitors of transport”.

As for `Nc1nc2c(ncn2[C@@H]2O[C@H](COP(=O)(O)OP(=O)(O)O)[C@@H](O)[C@H]2O)c(=O)[nH]1` [GDP], the “Competition of transport” value was “can also compete”.

Consider `Nc1nc2c(ncn2[C@@H]2O[C@H](COP(=O)(O)O)[C@@H](O)[C@H]2O)c(=O)[nH]1` [GMP, guanine monophosphate], for which the “Competition of transport” value is reported as “most effective competitors of transport”.

Consider `Nc1nc2c(ncn2[C@@H]2O[C@H](COP(=O)(O)OP(=O)(O)O[C@H]3O[C@H](CO)[C@@H](O)[C@H](O)[C@H]3O)[C@@H](O)[C@H]2O)c(=O)[nH]1` [GTP-G, GDP-glucose], for which the “Competition of transport” value was “can also compete”.

Consider `O=P(O)(O)OP(=O)(O)O` [Pyrophosphate], for which the “Competition of transport” value is given as “cannot inhibit”.

On to `Nc1nc2c(ncn2[C@@H]2O[C@@H]3COP(=O)(O)O[C@H]3[C@H]2O)c(=O)[nH]1` [cyclic GMP], for which the “Competition of transport” value was “very poorly recognised”.

Regarding `Nc1nc2c(ncn2[C@@H]2O[C@H](CO)[C@@H](O)[C@H]2O)c(=O)[nH]1` [guanosine], the “Competition of transport” value is listed as “very poorly recognised”.

The target in another test is GDP-mannose transporter Vrg4 (Saccharomyces cerevisiae) (UniProt P40107). As to the kind of experiment: crystal structure.
Conditions: not given
The stoichiometry N is the number of molecules, sites or subunits per partner or assembly. “GDP-mannose transporter Vrg4 (from UniProt P40107 1-337) (natural protein)”: the stoichiometry N was found to be 2.
